Experimental data as given in PubChem BioAssay.
Results filed as inconclusive are left out.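 The calls were made as follows, unless noted: active = viability at or below 27.92% in each of two runs, the all-compound median minus 4 SD; inconclusive = no clear call, values can overlap the other calls; inactive = the rest.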

What was measured:
[1] = S. cerevisiae growth inhibition in permissive medium (OD615), pilot counter-assay for S. cerevisiae lifespan shortening project, permissive growth control (AID 705;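 active = growth inhibition above 25% in both replicates, a cutoff set 3 SD above the mean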); conditions: OD615, 24 h, at 10 µM, hits give high values
In short: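 System: S. cerevisiae with engineered DeaD lifespan system / Measured by: absorbance (optical density) at 615 nm / Read-out: reduction in yeast growth (OD615) / Times: 4 h cell pre-growth, 24 h exposure at 30 °C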

[2] = S. cerevisiae growth inhibition in restrictive medium, OD615, pilot screen, restrictive growth control, yeast lifespan reduction project (AID 706;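 active = growth inhibition above a set limit, 3 SD over mean compound inhibition, in both replicates, cut at about 43% in these data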;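 also: modified DeaD lifespan yeast strain shifted to restrictive glucose medium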); conditions: OD615, 48 h, at 10 µM, hits give high values
In short: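 System: Engineered S. cerevisiae DeaD strain | Buffer or medium: Glucose-based CSMM-D restrictive medium | Schedule: 4 h pre-incubation, 48 h exposure at 30 °C | Technique: Optical density at 615 nm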

[3] = doxorubicin toxicity protection in MRP-1 cells – H69AR cells, CellTiter-Glo, duplicate, MRP-1 activator project, pilot screen (AID 807;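 active = viability increase at or above a cutoff of the median across tested compounds plus 3 SD, cut at about 8.5% in these data, passing the limit was not always enough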;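 also: compound pretreatment 18-22 h then 72 h combined with doxorubicin; 0% = doxorubicin alone and 100% = vehicle without doxorubicin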); conditions: H69AR viability with doxorubicin, CellTiter-Glo luminescence; at 10 µM; hits give high values
[4] = viability of HCT116 without oncogenic beta-catenin – human colon tumor cells, pilot screen (AID 823;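 active = cell viability at or below a set limit in both duplicate runs, the limit being the all-compound median minus 4 SD, cut at about 23% in these data, passing the limit was not always enough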;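 also: 0% = wells killed by 20 µM Hyamine and 100% = untreated DMSO cell wells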); conditions: HCT116 beta-catenin knockout viability, CellTiter-Glo, 60 h; at 10 µM; hits give low values
[5] = viability of PTEN-null HCT116 cells – cell-based, HCT116 clonal line, CellTiter-Glo, pilot screen (AID 824); conditions: HCT116 PTEN-deleted viability, 60 h, at 10 µM, hits give low values;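 also: 0% = 20 µM Hyamine control and 100% = vehicle cell control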
[6] = RAM pathway blockade in budding yeast – dse1pr::URA3 reporter, 5-FOA selection, pilot screen (AID 869;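 active = inhibition over a set limit, the all-compound mean plus 3 SD, in both replicate runs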;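 also: 0% = DMSO wells with no growth and 100% = 10 µM 1-NA-PP1 with full growth; RAM network block rescues cells from 5-FOA so hits raise OD615 growth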); conditions: S. cerevisiae dse1pr::URA3 5-FOA growth, OD615, 2 d; at 10 µM; hits give high values; strain carries analog-sensitive mutant Cbk1 kinase
[7] = RAM signaling pathway blockade in yeast – S. cerevisiae, Pdr1DBD-CYC8 efflux-inhibited sensitized strain, primary screen (AID 1298;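 active = RAM network inhibition above 8.4% in each of two replicates, 3 SD over the compound average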;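 also: 0% = DMSO untreated cells without growth and 100% = 10 µM 1-NA-PP1 full growth; higher means more yeast growth rescued from 5-FOA killing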); conditions: S. cerevisiae cbk1-as DSE1-URA3 strain, 5-FOA growth OD615, 2 d; at 50 µM; hits give high values

Cc1nc2ccccc2c2oc(C(=O)Nc3ccc4c(c3)OCCO4)cc12
inactive: growth inhibition [1] 6.06% | growth inhibition [2] 10.4% | viability increase [3] -1.19% | viability [4] 87.7% | viability [5] 95.3% | inhibition [6] -0.63% | RAM network inhibition [7] 8.55%

CSC1=NCCN1C(=O)c1ccco1
inactive: growth inhibition [1] 1.44% | growth inhibition [2] -4.79% | viability increase [3] 0.04% | viability [4] 103% | viability [5] 98.3% | inhibition [6] 0.865% | RAM network inhibition [7] 3.19%

CCCC(=O)Nc1nc(-c2ccc3c(c2)OCCO3)cs1
inactive: growth inhibition [1] -12% | growth inhibition [2] -6.14% | viability increase [3] 2.44% | viability [4] 77.9% | viability [5] 83.3% | inhibition [6] 1.37% | RAM network inhibition [7] 0.85%

CC(=NCCc1ccccc1)C1=C(O)CSC1=O
inactive: growth inhibition [1] -3.27% | growth inhibition [2] -6.07% | viability increase [3] -1.75% | viability [4] 99.4% | viability [5] 96.3% | inhibition [6] 0.97% | RAM network inhibition [7] 1%

COc1ccc(C2CC(=O)N3CN(c4ccc(C)c(Cl)c4)CSC3=C2C#N)cc1OC (stereo not drawn)
inactive: growth inhibition [1] 2.02% | growth inhibition [2] 21.1% | viability increase [3] -4.27% | viability [4] 85.7% | viability [5] 93.6% | inhibition [6] 0.435% | RAM network inhibition [7] -1.09%

O=C(CCC1CC(=O)Nc2ccccc21)NCc1cccnc1 (stereo not drawn)
inactive: growth inhibition [1] -10.7% | growth inhibition [2] -2.23% | viability increase [3] -1.06% | viability [4] 102% | viability [5] 90.5% | inhibition [6] 1.1% | RAM network inhibition [7] 12.5%

Cc1sc2nc(SC(C)C)nc(N)c2c1C
inactive: growth inhibition [1] 6.53% | growth inhibition [2] 7.72% | viability increase [3] 0.28% | viability [4] 103% | viability [5] 104% | inhibition [6] 1.69% | RAM network inhibition [7] 4.8%

c1ccc(OCc2nnc3sc(C4COc5ccccc5O4)nn23)cc1 (stereo not drawn)
inactive: growth inhibition [1] 4.23% | growth inhibition [2] 5.81% | viability increase [3] -1.91% | viability [4] 99.4% | viability [5] 90% | inhibition [6] 2.56% | RAM network inhibition [7] 5.98%

CCCCCn1c(=O)[nH]c2cc(C(=O)NCCCN3CCC(C)CC3)ccc2c1=O
inactive: growth inhibition [1] -6.26% | growth inhibition [2] 3.06% | viability increase [3] -6.38% | viability [4] 56.6% | viability [5] 61.9% | inhibition [6] 0.015% | RAM network inhibition [7] 3.34%

O=C1c2ccccc2C(=O)N1CCc1nc2ccccc2c(=O)n1CCCn1ccnc1
inactive: growth inhibition [1] -3.21% | growth inhibition [2] 11% | viability increase [3] -2.41% | viability [4] 95.5% | viability [5] 97% | inhibition [6] 2.01% | RAM network inhibition [7] 2.2%

Cc1ccc(-c2nn3c(C)nnc3s2)cc1NC(=O)C(C)C
inactive: growth inhibition [1] -1.65% | growth inhibition [2] 13.7% | viability increase [3] -2.89% | viability [4] 110% | viability [5] 105% | inhibition [6] 0.965% | RAM network inhibition [7] -0.58%

CCn1c(CNC(=O)c2cccc(C)c2)nc2ccccc21
inactive: growth inhibition [1] -6.91% | growth inhibition [2] -5.74% | viability increase [3] -0.3% | viability [4] 99.6% | viability [5] 97.2% | inhibition [6] 2.5% | RAM network inhibition [7] 5%

Cc1noc(C)c1S(=O)(=O)N(CC(=O)Nc1ccc2c(c1)OCCO2)c1ccc(C(C)C)cc1
inactive: growth inhibition [1] -19.3% | growth inhibition [2] -5.11% | viability increase [3] -5.12% | viability [4] 56.8% | viability [5] 48.7% | inhibition [6] 1.71% | RAM network inhibition [7] 1.99%

COC(=O)CC1Oc2ccc(C)cc2NC1=O (stereo not drawn)
inactive: growth inhibition [1] -4.56% | growth inhibition [2] -1.75% | viability increase [3] 2.26% | viability [4] 101% | viability [5] 101% | inhibition [6] 0.27% | RAM network inhibition [7] 2.35%

CCOC(=O)c1ccccc1N1C(=O)CSC1=S
inactive: growth inhibition [1] -22.3% | growth inhibition [2] -19.6% | viability increase [3] -4.62% | viability [4] 96% | viability [5] 91.1% | inhibition [6] 1.11% | RAM network inhibition [7] 0.73%

O=C(CSc1ccc2c(c1)OCCO2)NC(=O)NC1CCCC1
inactive: growth inhibition [1] -2.04% | growth inhibition [2] 2.58% | viability increase [3] -1.38% | viability [4] 87.7% | viability [5] 91.3% | inhibition [6] 0.535% | RAM network inhibition [7] -1.28%

CCn1cc(Cl)c(C(=O)Nc2nc3ccccc3n2CCN2CCCCC2)n1
inactive: growth inhibition [1] -5% | growth inhibition [2] 13.4% | viability increase [3] -4.57% | viability [4] 88.8% | viability [5] 92.2% | inhibition [6] 0.905% | RAM network inhibition [7] 2.98%

COc1ccc(Cl)cc1N1C(=O)C2CCCN2C1c1ccccc1F (stereo not drawn)
inactive: growth inhibition [1] 2.31% | growth inhibition [2] -4.76% | viability increase [3] -3.84% | viability [4] 93% | viability [5] 95.1% | inhibition [6] 1.41% | RAM network inhibition [7] 1.3%

Cc1cccc(CCNC(=O)C2CCC(CNc3c(N4CCCC4)c(=O)c3=O)CC2)c1 (stereo not drawn)
inactive: growth inhibition [1] -6.65% | growth inhibition [2] -3.19% | viability increase [3] -1.92% | viability [4] 99.4% | viability [5] 91.2% | inhibition [6] 1.26% | RAM network inhibition [7] 4.72%

CCC(C)Sc1nc2c([nH]c3ccccc32)c(=O)n1C (stereo not drawn)
inactive: growth inhibition [1] -16.9% | growth inhibition [2] -15.8% | viability increase [3] -4.85% | viability [4] 72.4% | viability [5] 70.6% | inhibition [6] 2.48% | RAM network inhibition [7] 3.48%

Cn1nc(-c2ccc(Cl)cc2)c2cc(C(=O)N3CCN(C(=O)c4ccco4)CC3)sc21
inactive: growth inhibition [1] 5.26% | growth inhibition [2] 15.6% | viability increase [3] -6.46% | viability [4] 66.6% | viability [5] 66.2% | inhibition [6] 0.755% | RAM network inhibition [7] 4.92%

O=C(CN(c1ccc(F)cc1)S(=O)(=O)c1ccc2c(c1)OCCO2)N1CCOCC1
inactive: growth inhibition [1] -3.38% | growth inhibition [2] -12.4% | viability increase [3] -2.08% | viability [4] 107% | viability [5] 104% | inhibition [6] 0.625% | RAM network inhibition [7] 2.45%

CCC(C)NC(=O)CS(=O)Cc1nc(-c2ccccc2C)oc1C (stereo not drawn)
inactive: growth inhibition [1] 1.69% | growth inhibition [2] 12.7% | viability increase [3] -2.38% | viability [4] 96.1% | viability [5] 95.2% | inhibition [6] 1.9% | RAM network inhibition [7] 9.39%

COc1ccc(-n2c(Cc3cccn3C)nnc2SCC(=O)N2CCC(C)CC2)cc1
inactive: growth inhibition [1] 4.99% | growth inhibition [2] 18.8% | viability increase [3] -0.89% | viability [4] 94% | viability [5] 94.5% | inhibition [6] 1.42% | RAM network inhibition [7] 2.73%
